Laboratory results as given in ChEMBL document CHEMBL5653631, “A Potent and Selective ULK1 Inhibitor Suppresses Autophagy and Sensitizes Cancer Cells to Nutrient Stress” (iScience, 2018).
Blank lines part the entries; values can stand above or below the molecule they belong to. The source made the active and inactive calls. No cut-off for these calls is given here.

Key:
[1] = biological target: Bone morphogenetic protein receptor type-1B (Homo sapiens) (UniProt O00238); assay: Inhibition of human recombinant BMPR1B at 500 nM related to control ULK1
Bone morphogenetic protein receptor type-1B (Homo sapiens), sequence (O00238 whole entry): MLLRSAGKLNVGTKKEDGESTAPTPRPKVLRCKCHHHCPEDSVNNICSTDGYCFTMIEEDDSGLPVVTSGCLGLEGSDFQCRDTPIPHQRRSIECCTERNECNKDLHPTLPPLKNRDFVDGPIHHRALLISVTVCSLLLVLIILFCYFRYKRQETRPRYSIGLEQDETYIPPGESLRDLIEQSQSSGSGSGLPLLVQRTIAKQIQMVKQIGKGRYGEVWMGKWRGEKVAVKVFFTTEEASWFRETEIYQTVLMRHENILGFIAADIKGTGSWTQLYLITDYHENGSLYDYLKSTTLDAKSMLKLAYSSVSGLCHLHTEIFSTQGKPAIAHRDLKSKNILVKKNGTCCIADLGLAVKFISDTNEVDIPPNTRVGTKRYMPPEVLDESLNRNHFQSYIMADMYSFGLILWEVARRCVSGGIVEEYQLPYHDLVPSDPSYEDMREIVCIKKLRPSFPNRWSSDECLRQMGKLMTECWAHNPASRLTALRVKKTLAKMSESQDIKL

[2] = biological target: Transient receptor potential cation channel subfamily M member 7 (Homo sapiens) (UniProt Q96QT4); assay: Inhibition of human recombinant ChaK1 at 500 nM related to control ULK1
[3] = biological target: Ribosomal protein S6 kinase alpha-1 (Homo sapiens) (UniProt Q15418); assay: Inhibition of human recombinant RSK1 at 500 nM in presence of ATP by radiometric assay relative to control
Ribosomal protein S6 kinase alpha-1 (Homo sapiens), sequence (Q15418 whole entry): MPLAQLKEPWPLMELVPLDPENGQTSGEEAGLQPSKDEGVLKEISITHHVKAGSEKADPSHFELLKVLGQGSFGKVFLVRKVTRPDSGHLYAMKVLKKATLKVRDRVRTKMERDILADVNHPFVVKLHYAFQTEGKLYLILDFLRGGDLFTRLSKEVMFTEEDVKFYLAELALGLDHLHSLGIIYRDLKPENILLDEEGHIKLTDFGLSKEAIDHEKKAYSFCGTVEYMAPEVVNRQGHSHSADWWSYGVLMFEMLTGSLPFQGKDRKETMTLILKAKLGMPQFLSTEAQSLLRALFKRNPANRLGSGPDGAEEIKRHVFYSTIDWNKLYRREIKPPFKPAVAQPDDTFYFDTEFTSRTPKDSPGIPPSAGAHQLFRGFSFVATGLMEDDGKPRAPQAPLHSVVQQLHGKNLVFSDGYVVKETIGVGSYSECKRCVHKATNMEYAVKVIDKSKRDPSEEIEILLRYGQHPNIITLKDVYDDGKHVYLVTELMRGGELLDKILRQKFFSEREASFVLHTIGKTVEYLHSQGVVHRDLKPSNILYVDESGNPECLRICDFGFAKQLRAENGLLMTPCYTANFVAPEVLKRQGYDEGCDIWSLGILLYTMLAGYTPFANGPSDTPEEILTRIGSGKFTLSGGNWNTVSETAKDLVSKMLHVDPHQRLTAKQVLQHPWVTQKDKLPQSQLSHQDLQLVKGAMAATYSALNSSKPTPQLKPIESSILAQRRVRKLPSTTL

[4] = biological target: T1, Serine/threonine-protein kinase 17B (Homo sapiens) (UniProt O94768); assay: Inhibition of human recombinant DRAK2 at 15 nM in presence of ATP by radiometric assay relative to control
T1 sequence (whole entry): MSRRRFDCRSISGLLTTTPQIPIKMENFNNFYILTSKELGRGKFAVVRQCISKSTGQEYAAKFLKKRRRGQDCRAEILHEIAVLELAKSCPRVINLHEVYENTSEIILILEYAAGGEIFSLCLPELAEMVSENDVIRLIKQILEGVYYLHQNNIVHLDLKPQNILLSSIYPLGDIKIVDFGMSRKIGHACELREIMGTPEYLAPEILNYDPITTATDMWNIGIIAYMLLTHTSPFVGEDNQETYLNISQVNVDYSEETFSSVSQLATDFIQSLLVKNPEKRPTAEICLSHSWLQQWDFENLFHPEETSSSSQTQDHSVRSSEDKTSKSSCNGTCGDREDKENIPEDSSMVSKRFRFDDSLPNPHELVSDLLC

[5] = biological target: T2, Protein kinase C epsilon type (Homo sapiens) (UniProt Q02156); assay: Inhibition of human recombinant PKCe at 15 nM in presence of ATP by radiometric assay relative to control
T2 sequence (whole entry): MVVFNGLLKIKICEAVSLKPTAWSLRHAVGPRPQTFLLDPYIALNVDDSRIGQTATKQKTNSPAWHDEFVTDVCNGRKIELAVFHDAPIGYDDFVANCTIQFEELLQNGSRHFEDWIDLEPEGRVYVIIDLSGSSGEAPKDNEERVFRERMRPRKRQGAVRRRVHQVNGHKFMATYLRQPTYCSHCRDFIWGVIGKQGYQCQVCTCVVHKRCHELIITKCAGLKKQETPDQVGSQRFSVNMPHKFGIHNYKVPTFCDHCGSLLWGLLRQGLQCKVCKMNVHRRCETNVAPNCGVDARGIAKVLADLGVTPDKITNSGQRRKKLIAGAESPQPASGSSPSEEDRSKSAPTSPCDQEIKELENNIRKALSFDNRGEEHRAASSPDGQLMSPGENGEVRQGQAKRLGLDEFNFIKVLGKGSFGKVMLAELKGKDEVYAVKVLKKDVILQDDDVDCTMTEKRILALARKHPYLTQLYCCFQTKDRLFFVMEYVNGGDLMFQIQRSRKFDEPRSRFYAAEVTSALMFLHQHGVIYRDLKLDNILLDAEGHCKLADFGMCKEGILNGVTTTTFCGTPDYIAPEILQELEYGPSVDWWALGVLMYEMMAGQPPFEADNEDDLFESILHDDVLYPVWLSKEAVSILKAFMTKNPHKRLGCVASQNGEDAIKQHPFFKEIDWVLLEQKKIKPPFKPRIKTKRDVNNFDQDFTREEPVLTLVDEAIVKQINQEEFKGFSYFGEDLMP

[6] = biological target: T3, MAP kinase-activated protein kinase 5 (Homo sapiens) (UniProt Q8IW41); assay: Inhibition of human recombinant MAPKAPK5 at 15 nM in presence of ATP by radiometric assay relative to control
T3 sequence (whole entry): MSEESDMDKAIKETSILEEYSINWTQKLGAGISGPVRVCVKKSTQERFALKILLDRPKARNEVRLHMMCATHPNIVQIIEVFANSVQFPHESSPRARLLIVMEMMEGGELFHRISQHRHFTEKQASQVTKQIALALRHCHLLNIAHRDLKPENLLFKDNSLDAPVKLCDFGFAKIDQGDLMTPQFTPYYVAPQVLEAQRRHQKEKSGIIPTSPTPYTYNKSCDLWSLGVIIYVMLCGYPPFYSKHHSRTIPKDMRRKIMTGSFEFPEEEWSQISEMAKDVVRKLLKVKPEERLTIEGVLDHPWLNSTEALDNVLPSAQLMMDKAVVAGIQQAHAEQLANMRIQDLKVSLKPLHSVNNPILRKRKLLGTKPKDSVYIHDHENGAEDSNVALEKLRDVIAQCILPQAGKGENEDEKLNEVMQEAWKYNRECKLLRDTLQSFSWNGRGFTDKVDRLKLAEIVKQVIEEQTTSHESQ

[7] = biological target: Ribosomal protein S6 kinase alpha-6 (Homo sapiens) (UniProt Q9UK32); assay: Inhibition of human recombinant RSK4 at 15 nM related to control ULK1
Ribosomal protein S6 kinase alpha-6 (Homo sapiens), sequence (Q9UK32 whole entry): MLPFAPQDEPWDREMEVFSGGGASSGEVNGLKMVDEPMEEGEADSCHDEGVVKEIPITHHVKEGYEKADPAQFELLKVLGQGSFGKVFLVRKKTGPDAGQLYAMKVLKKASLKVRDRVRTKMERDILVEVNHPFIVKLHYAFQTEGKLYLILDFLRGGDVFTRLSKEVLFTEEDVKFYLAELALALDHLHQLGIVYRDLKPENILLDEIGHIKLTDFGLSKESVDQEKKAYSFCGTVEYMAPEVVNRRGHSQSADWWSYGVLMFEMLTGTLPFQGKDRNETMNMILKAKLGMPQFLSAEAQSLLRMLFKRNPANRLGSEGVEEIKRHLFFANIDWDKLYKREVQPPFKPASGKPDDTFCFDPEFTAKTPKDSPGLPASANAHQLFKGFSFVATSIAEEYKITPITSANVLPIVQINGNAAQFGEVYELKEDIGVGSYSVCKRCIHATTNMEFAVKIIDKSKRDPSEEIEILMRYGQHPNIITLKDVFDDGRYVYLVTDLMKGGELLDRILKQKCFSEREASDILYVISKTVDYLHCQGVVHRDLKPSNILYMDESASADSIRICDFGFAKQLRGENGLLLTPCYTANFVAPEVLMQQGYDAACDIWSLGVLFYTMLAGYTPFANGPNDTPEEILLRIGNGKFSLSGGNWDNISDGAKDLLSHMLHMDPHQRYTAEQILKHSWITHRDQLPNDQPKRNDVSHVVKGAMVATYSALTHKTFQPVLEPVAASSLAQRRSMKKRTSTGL

U2OS = assay: Inhibition of autophagy in human U2OS cells expressing […] assessed as DFCP1-positive puncta formation at 5 uM incubated for 2.5 hrs in presence of […] by Fluorescent microscopy based analysis; type: functional, cell-based
Procedure, shortened: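 U2OS cells stably expressing EGFP-DFCP1 treated 2.5 hr with vehicle or 100 nM AZD8055, with or without 5 μM inhibitor; imaged live by fluorescence microscopy; DFCP1-positive objects per cell counted in 20–25 cells per condition; mean ± SEM, two-tailed unpaired t test.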

[8] = biological target: Fibroblast growth factor receptor 1 (Homo sapiens) (UniProt P11362); assay: Inhibition of human recombinant FGFR1 at 40 nM in presence of ATP by radiometric assay relative to control
Fibroblast growth factor receptor 1 (Homo sapiens), sequence (P11362 22-822 limits assumed): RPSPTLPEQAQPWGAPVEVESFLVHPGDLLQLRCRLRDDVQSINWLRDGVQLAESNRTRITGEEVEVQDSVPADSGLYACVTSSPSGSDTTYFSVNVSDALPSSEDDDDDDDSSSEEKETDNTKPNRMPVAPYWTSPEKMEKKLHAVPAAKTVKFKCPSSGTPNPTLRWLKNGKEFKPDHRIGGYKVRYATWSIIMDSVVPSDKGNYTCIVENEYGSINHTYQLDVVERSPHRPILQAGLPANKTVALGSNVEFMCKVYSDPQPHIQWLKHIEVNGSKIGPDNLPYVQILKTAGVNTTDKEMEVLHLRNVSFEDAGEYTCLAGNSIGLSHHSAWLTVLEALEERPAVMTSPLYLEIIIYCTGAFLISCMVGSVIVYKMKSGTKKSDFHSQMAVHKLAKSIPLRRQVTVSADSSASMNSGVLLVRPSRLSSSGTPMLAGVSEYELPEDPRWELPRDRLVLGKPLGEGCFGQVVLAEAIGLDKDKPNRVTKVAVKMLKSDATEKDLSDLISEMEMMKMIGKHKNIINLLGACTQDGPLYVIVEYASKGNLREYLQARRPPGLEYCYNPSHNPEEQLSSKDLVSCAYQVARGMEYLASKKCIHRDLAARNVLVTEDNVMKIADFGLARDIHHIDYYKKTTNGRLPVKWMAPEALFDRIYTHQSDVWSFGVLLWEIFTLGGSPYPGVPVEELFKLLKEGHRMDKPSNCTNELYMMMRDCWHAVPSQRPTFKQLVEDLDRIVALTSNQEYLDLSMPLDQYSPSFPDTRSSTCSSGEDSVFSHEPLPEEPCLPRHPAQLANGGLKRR

[9] = biological target: T4, Serine/threonine-protein kinase Chk1 (Homo sapiens) (UniProt O14757); assay: Inhibition of human recombinant CHK1 at 40 nM in presence of ATP by radiometric assay relative to control
T4 sequence (whole entry): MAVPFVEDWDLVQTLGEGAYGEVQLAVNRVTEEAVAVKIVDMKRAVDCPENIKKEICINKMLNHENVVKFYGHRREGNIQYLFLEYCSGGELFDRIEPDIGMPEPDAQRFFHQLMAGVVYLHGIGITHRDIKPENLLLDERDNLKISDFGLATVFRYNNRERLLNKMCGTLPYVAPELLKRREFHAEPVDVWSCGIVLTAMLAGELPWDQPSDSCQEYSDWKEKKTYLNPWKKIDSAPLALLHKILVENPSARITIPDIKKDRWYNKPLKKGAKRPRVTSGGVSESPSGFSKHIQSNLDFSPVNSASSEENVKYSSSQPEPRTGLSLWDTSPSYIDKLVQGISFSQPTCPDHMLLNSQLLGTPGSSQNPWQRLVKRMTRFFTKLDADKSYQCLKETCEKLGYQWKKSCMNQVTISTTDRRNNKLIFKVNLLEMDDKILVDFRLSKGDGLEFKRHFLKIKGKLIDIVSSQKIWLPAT

[10] = biological target: Cyclin-dependent kinase 12 (Homo sapiens) (UniProt Q9NYV4); assay: Inhibition of human recombinant CRK7 at 40 nM related to control ULK1
Cyclin-dependent kinase 12 (Homo sapiens), sequence (Q9NYV4 whole entry, looked up): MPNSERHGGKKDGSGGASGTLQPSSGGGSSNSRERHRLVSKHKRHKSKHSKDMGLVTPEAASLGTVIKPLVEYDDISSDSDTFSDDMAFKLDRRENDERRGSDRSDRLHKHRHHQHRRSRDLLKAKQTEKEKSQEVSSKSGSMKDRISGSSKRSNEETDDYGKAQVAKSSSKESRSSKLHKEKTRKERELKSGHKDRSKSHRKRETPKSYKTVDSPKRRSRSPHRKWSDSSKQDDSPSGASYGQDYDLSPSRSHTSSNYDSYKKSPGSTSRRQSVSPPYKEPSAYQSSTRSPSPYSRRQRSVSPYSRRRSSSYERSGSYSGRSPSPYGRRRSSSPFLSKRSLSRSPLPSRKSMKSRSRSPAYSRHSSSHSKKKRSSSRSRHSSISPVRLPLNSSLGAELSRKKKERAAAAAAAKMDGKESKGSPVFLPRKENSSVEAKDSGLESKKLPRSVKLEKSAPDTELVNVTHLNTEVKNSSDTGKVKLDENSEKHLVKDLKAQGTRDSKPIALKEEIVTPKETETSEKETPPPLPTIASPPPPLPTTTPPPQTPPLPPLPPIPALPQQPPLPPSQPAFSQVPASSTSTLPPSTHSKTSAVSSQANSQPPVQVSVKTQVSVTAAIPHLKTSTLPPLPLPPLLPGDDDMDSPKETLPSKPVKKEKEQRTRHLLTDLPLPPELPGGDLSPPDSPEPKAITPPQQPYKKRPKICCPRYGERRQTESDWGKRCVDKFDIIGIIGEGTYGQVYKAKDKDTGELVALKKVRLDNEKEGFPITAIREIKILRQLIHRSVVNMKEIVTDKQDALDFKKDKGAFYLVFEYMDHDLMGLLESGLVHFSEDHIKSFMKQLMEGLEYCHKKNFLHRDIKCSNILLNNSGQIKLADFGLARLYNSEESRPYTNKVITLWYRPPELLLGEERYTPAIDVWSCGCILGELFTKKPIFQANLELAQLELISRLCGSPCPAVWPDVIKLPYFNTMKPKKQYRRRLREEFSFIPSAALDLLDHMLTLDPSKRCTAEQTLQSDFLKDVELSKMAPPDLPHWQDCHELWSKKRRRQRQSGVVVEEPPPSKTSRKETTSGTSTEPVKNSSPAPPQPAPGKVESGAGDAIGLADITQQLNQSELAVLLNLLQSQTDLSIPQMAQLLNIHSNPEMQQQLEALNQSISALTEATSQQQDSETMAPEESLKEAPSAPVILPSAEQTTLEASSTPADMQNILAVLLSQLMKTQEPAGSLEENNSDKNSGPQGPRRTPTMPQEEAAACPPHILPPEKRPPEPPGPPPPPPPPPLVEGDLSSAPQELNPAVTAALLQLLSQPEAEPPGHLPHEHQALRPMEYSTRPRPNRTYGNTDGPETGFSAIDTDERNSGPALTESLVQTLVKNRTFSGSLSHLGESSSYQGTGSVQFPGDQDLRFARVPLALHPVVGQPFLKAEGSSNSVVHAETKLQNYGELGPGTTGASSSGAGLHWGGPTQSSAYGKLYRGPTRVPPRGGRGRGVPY

[11] = biological target: Calcium/calmodulin-dependent protein kinase type II subunit alpha (Homo sapiens) (UniProt Q9UQM7); assay: Inhibition of human recombinant CaMK2a at 40 nM related to control ULK1
Calcium/calmodulin-dependent protein kinase type II subunit alpha (Homo sapiens), sequence (Q9UQM7 whole entry): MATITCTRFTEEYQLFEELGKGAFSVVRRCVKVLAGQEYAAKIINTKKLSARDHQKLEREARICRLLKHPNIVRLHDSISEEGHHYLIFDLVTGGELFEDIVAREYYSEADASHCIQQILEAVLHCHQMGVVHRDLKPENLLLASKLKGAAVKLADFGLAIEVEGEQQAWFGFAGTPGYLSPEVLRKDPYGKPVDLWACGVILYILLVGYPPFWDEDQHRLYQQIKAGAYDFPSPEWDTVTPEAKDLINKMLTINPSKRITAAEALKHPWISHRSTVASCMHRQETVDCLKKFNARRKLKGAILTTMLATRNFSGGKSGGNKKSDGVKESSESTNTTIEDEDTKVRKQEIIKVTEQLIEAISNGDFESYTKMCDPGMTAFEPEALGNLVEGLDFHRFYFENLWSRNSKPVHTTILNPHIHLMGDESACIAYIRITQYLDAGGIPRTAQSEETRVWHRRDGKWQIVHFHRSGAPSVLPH

fold change (FC) [1]: 0
fold change (FC) [2]: 0
inhibition [3]: 19%
Compound: CNC(=O)c1ccccc1Oc1nc(Nc2cc(OC)c(OC)c(OC)c2)ncc1Br

inhibition [4]: 69%
inhibition [5]: 0%
inhibition [6]: 0%
fold change (FC) [7]: 0
Compound: CC(C)[C@H](NC(=O)c1cc(-c2cnn3cc(-c4ccc(OCCN5CCCCC5)cc4)cnc23)cs1)C(F)(F)F

inhibition [8]: 0%
inhibition [9]: 0%
fold change (FC) [10]: 0.1
fold change (FC) [11]: 0
Compound: O=C(N[C@@H](C1CC1)C(F)(F)F)c1cc(-c2cnn3cc(-c4ccc(F)cc4)cnc23)cs1
inhibition (U2OS): Active
